# Assay results taken from ChEMBL document CHEMBL1268917, “Synthesis and biological evaluation of radio-iodinated benzimidazoles as SPECT imaging agents for NR2B subtype of NMDA receptor” (Bioorg Med Chem, 2010).
# Tests used:
# Kidney [1] = assay: Biodistribution in ddY mouse kidney assessed per gram of tissue at 14.8 kBq, iv after 360 mins; assay type: ADME, organism-based; details: in vivo, 6 h
# Summary of the method: (§1)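 Killed at set times after injection; organs and blood removed, weighed, gamma counted. Data as % injected dose per gram tissue, mean SD, n = 5–6.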
# Heart [2] = assay: Biodistribution in ddY mouse heart assessed per gram of tissue at 14.8 kBq, iv after 360 mins; assay type: ADME, organism-based; details: in vivo, 6 h; summary of the method: as §1
# Lung [3] = assay: Biodistribution in ddY mouse lung assessed per gram of tissue at 14.8 kBq, iv after 360 mins; assay type: ADME, organism-based; details: in vivo, 6 h
# Summary of the method: (§2)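 Radioiodinated tracer (14.8 kBq) injected via tail vein into male ddY mice (6 weeks, 30–35 g). Organs removed at set times after injection, weighed and gamma-counted; uptake expressed as % injected dose per gram tissue, mean ± SD, n = 5–6.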
# Kidney [4] = assay: Biodistribution in ddY mouse kidney assessed per gram of tissue at 148 kBq, iv after 180 mins in presence of 50 mg/kg, iv of cyclosporin A administered 30 mins before compound challenge (reference value: 4.49 +/- 1.34 %); assay type: ADME, organism-based; parameters: dose 50 mg/kg, route intravenous; details: in vivo, 3 h
# Blood = assay: Biodistribution in ddY mouse blood assessed per gram of tissue at 148 kBq, iv after 180 mins in presence of 200 mg/kg, iv of probenecid administered 30 mins before compound challenge (reference value: 0.46 +/- 0.07 %); assay type: ADME, organism-based; parameters: dose 200 mg/kg, route intravenous; details: in vivo, 3 h
# Liver [5] = assay: Biodistribution in ddY mouse liver assessed per gram of tissue at 14.8 kBq, iv after 180 mins; assay type: ADME, organism-based; details: in vivo, 3 h; summary of the method: as §1
# Stomach [6] = assay: Biodistribution in ddY mouse stomach assessed per gram of tissue at 14.8 kBq, iv after 180 mins; assay type: ADME, organism-based; details: in vivo, 3 h; summary of the method: as §2
# Heart [7] = assay: Biodistribution in ddY mouse heart assessed per gram of tissue at 14.8 kBq, iv after 180 mins; assay type: ADME, organism-based; details: in vivo, 3 h; summary of the method: as §1
# Liver [8] = assay: Biodistribution in ddY mouse liver assessed per gram of tissue at 14.8 kBq, iv after 0.5 mins; assay type: ADME, organism-based; details: in vivo; summary of the method: as §1
# Kidney [9] = assay: Biodistribution in ddY mouse kidney assessed per gram of tissue at 14.8 kBq, iv after 0.5 mins; assay type: ADME, organism-based; details: in vivo; summary of the method: as §1
# Intestine [10] = assay: Biodistribution in ddY mouse intestine assessed per gram of tissue at 14.8 kBq, iv after 0.5 mins; assay type: ADME, organism-based; details: in vivo; summary of the method: as §1
# Spleen [11] = assay: Biodistribution in ddY mouse spleen assessed per gram of tissue at 14.8 kBq, iv after 0.5 mins; assay type: ADME, organism-based; details: in vivo; summary of the method: as §2
# Lung [12] = assay: Biodistribution in ddY mouse lung assessed per gram of tissue at 14.8 kBq, iv after 0.5 mins; assay type: ADME, organism-based; details: in vivo; summary of the method: as §2
# Spleen [13] = assay: Biodistribution in ddY mouse spleen assessed per gram of tissue at 14.8 kBq, iv after 5 mins; assay type: ADME, organism-based; details: in vivo; summary of the method: as §2
# Heart [14] = assay: Biodistribution in ddY mouse heart assessed per gram of tissue at 14.8 kBq, iv after 5 mins; assay type: ADME, organism-based; details: in vivo; summary of the method: as §1
# Lung [15] = assay: Biodistribution in ddY mouse lung assessed per gram of tissue at 14.8 kBq, iv after 5 mins; assay type: ADME, organism-based; details: in vivo; summary of the method: as §2
# Liver [16] = assay: Biodistribution in ddY mouse liver assessed per gram of tissue at 14.8 kBq, iv after 30 mins; assay type: ADME, organism-based; details: in vivo, 0.5 h; summary of the method: as §1
# Liver [17] = assay: Biodistribution in ddY mouse liver assessed per gram of tissue at 14.8 kBq, iv after 60 mins; assay type: ADME, organism-based; details: in vivo, 1 h; summary of the method: as §2
# Kidney [18] = assay: Biodistribution in ddY mouse kidney assessed per gram of tissue at 14.8 kBq, iv after 60 mins; assay type: ADME, organism-based; details: in vivo, 1 h; summary of the method: as §1
# Intestine [19] = assay: Biodistribution in ddY mouse intestine assessed per gram of tissue at 14.8 kBq, iv after 60 mins; assay type: ADME, organism-based; details: in vivo, 1 h; summary of the method: as §1
# Stomach [20] = assay: Biodistribution in ddY mouse stomach assessed per gram of tissue at 14.8 kBq, iv after 60 mins; assay type: ADME, organism-based; details: in vivo, 1 h; summary of the method: as §2
# Heart [21] = assay: Biodistribution in ddY mouse heart assessed per gram of tissue at 14.8 kBq, iv after 60 mins; assay type: ADME, organism-based; details: in vivo, 1 h; summary of the method: as §1
# Brain [22] = assay: Biodistribution in ddY mouse brain assessed per gram of tissue at 14.8 kBq, iv after 60 mins; assay type: ADME, organism-based; details: in vivo, 1 h; summary of the method: as §1
# Brain [23] = assay: Biodistribution in ddY mouse brain assessed per gram of tissue at 148 kBq, iv after 180 mins in presence of 200 mg/kg, iv of probenecid administered 30 mins before compound challenge (reference value: 0.44 +/- 0.06 %); details: in vivo, 3 h
structure (smiles),measurement,setting,value
Oc1ccc2nc(CN3CCC(Cc4ccc([125I])cc4)CC3)[nH]c2c1,Drug uptake,Kidney [1],5.46 % ID/g
same,Drug uptake,Heart [2],1.58 % ID/g
same,Drug uptake,Lung [3],3.44 % ID/g
same,Drug uptake,Kidney [4],4.8 % ID/g
same,Drug uptake,Blood,0.41 % ID/g
same,Drug uptake,Liver [5],32.22 % ID/g
same,Drug uptake,Stomach [6],2.51 % ID/g
same,Drug uptake,Heart [7],1.58 % ID/g
same,Drug uptake,Liver [8],14.68 % ID/g
same,Drug uptake,Kidney [9],5.35 % ID/g
same,Drug uptake,Intestine [10],4.02 % ID/g
same,Drug uptake,Spleen [11],0.5 % ID/g
same,Drug uptake,Lung [12],6.6 % ID/g
same,Drug uptake,Spleen [13],5.66 % ID/g
same,Drug uptake,Heart [14],5.39 % ID/g
same,Drug uptake,Lung [15],14.48 % ID/g
same,Drug uptake,Liver [16],28.99 % ID/g
same,Drug uptake,Liver [17],30.5 % ID/g
same,Drug uptake,Kidney [18],10.34 % ID/g
same,Drug uptake,Intestine [19],2.35 % ID/g
same,Drug uptake,Stomach [20],2.16 % ID/g
same,Drug uptake,Heart [21],1.87 % ID/g
same,Drug uptake,Brain [22],0.48 % ID/g
same,Drug uptake,Brain [23],0.57 % ID/g
